Compounds with a hit are over-represented: about 2.5% of the library has one in this group of screens.
NR2E3 ag-1 = inhibitors of NR2E3-RetCOR corepressor binding, primary screen, NR2E3 agonist project, biochemical, TR-FRET, GST-NR2E3, biotin-RetCOR; Photoreceptor-specific nuclear receptor (Homo sapiens), Q9Y5X4; 1536-well; inhibition of corepressor binding, % at 4.78 µM; 320,000 compounds, 0.12% hits; AID 2300, 2010;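 active means percent inhibition above the cutoff of mean plus 3 SD of all tested compounds, set per screening campaign, cut at about 20% in these data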;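 further: 0% = DMSO wells and 100% = biotin wells as full block of FRET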
Target sequence (Q9Y5X4 whole entry, looked up): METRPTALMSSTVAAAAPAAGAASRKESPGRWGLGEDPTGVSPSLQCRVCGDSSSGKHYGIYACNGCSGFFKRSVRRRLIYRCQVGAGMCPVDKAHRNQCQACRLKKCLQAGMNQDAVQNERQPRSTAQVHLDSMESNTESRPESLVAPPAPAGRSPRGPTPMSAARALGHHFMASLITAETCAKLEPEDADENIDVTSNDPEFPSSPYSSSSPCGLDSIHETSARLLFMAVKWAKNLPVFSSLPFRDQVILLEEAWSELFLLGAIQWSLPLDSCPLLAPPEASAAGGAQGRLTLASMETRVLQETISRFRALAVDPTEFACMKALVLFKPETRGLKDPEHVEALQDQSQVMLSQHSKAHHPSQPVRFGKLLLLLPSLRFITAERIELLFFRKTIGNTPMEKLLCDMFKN
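Material: NR2E3–RetCOR corepressor complex / Amount: 1.35 nM GST-NR2E3 / Medium: Tris pH 7.5 / Compound: single nominal compound dose of 4.8 µM / Incubation: 5 h at 4 °C / Technique: TR-FRET, Eu(K)-anti-GST donor, streptavidin-D2 acceptor, ex 340, em 617/671 nm / Read-out basis: percent loss of FRET ratio relative to control wells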
GASC-1 inh = inhibitors of GASC-1 histone demethylase, primary screen, biochemical, fluorescence, DELFIA europium; Lysine-specific demethylase 4C (Homo sapiens), Q9H3R0; GST-JMJD2C(1-420) H3K9me3 demethylation; AID 2099, 2009; inhibition, % at 2.35 µM; 330,000 compounds, 0.069% hits;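 active means more than half of a compound's replicate wells show inhibition beyond 50%, single wells judged on their own value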;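 further: signal counts dimethyl H3K9 product captured on neutravidin plate; 0% = median of DMSO wells and 100% = 0.3 times that DMSO median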
ADAM17 inh = ADAM17 inhibitors, primary screen, biochemical, QFRET; recombinant ADAM17, EDANS/DABCYL FRET peptide cleavage; AID 720648, 2013; 370,000 compounds, 0.83% hits; Disintegrin and metalloproteinase domain-containing protein 17 (Homo sapiens), P78536; inhibition, % at 6.95 µM;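 active means inhibition above the mean of compounds lying between control limits plus 3 SD, set per campaign, cut at about 8.5% in these data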;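 further: 0% = DMSO-only wells as the low control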
NR2E3 ag-2 = NR2E3 agonists in two-hybrid cells, primary screen, cell-based, luminescence, CHO-S, Gal4-NCOR/VP16-NR2E3 | inhibition of corepressor binding, % at 3.98 µM | luciferase | 360,000 compounds, 0.35% hits | Photoreceptor-specific nuclear receptor (Homo sapiens), Q9Y5X4;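 active means inhibition above the mean of all tested compounds plus 3 SD, cut at about 70% in these data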;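 further: 0% = DMSO with NR2E3 transfected cells and 100% = cells lacking NR2E3 construct; higher means lower luciferase signal from less NR2E3 corepressor binding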
proKLK7 act = proKLK7 zymogen activators, primary screen, biochemical, fluorescence intensity; activation, % at 7 µM; 370,000 compounds, 0.9% hits; AID 652039, 2013; Kallikrein-7 (Homo sapiens), P49862; purified proKLK7, EDANS-DABCYL substrate fluorescence; 100% is mature enzyme control, 0% vehicle;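 active means activation above the mean of all tested compounds plus 3 SD, computed per campaign excluding outliers beyond control limits, cut at about 13% in these data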
ADAM10 inh = human ADAM10 inhibitors, primary screen, biochemical, QFRET, HTS. inhibition, % at 7 µM. recombinant ADAM10, EDANS/DABCYL FRET peptide cleavage, 3 h. AID 720582, 2013. Disintegrin and metalloproteinase domain-containing protein 10 (Homo sapiens), O14672. 370,000 compounds, 0.62% hits;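 active means inhibition above a per-campaign cutoff equal to the mean of compounds falling between control-based bounds plus 3 SD, cut at about 20% in these data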;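 further: 0% = DMSO wells while the 100% control is not disclosed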
ADAM10 confirm = human ADAM10 inhibitors, confirmation, biochemical, QFRET, triplicate; ADAM10 QFRET peptide cleavage, EDANS fluorescence; shares compounds with ADAM10 inh; inhibition, % at 6.95 µM; 2,100 compounds, 1% hits;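 active means inhibition above about 20% chosen separately for each screening run, limit read from the data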;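 further: 0% = DMSO wells and 100% = marimastat wells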
ADAM17 counter = ADAM17 inhibitors, counter-screen for ADAM10 exosite inhibitor project, biochemical, QFRET, high throughput; inhibition, % at 6.95 µM; shares compounds with ADAM10 inh; 2,100 compounds, 0.5% hits; AID 743214, 2013; ADAM17 QFRET peptide cleavage, EDANS fluorescence;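 active means mean triplicate inhibition above the solvent-only control wells' mean plus 3 SD, cut at about 12% in these data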;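 further: 0% = DMSO wells and 100% = marimastat wells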
ADAM10 counter = ADAM10 inhibitors, counter-screen for ADAM17 exosite inhibitor project, biochemical, FRET, human ADAM10. inhibition, % at 6.95 µM. 2,900 compounds, 47% hits. shares compounds with ADAM17 inh. recombinant ADAM10, EDANS/DABCYL FRET peptide cleavage, 3 h;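 active means mean inhibition over the triplicate runs exceeds the activity threshold set in the earlier primary screen, cut at about 20% in these data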;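 further: 0% = DMSO wells and 100% = marimastat wells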
ADAM17 confirm = ADAM17 inhibitors, hit retest, confirmation, biochemical, QFRET peptide cleavage | shares compounds with ADAM17 inh | recombinant ADAM17, EDANS/DABCYL QFRET peptide cleavage | inhibition, % at 6.95 µM | 2,900 compounds, 65% hits;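 active means mean inhibition across replicates above the hit cutoff set in the primary screen, cut at about 8.5% in these data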;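 further: 0% = DMSO wells and 100% = marimastat wells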
Starred values were filed as active, the others as inactive; i = inactive; x = no result shown.

SMILES	NR2E3 ag-1	GASC-1 inh	ADAM17 inh	NR2E3 ag-2	proKLK7 act	ADAM10 inh	ADAM10 confirm	ADAM17 counter	ADAM10 counter	ADAM17 confirm
O=C(O)c1ccc(N=c2oc3cc(O)ccc3cc2C(=O)NCc2ccccc2)cc1	6.5	13.1	i	-34.5	5.1	i	x	x	x	x
CCOc1ccc(-c2[nH]ncc2Oc2ccccc2OC)c(O)c1	1.5	-33.3	9.6*	-17.3	-0.4	21.5*	3.8	2.0	29.8*	14.7*
O=C(NCc1ccccc1)C1c2ccccc2OCC(=O)N1CCc1c[nH]c2ccccc12 (stereo not drawn)	x	x	-1.5	-17.1	0.2	1.0	x	x	x	x
CCc1nc2ccc(C(=O)Nc3cccc(OC)c3)cn2c1N(CC)Cc1cccc(Br)c1	x	x	10.8*	-7.8	-0.2	21.7*	11.8	3.3	26.8*	11.5*
O=C1NC(c2ccccc2)c2c(-c3ccccc3)n[nH]c21 (stereo not drawn)	x	x	-6.5	x	0.5	-15.6	x	x	x	x
C/C(=N/Nc1ccc([N+](=O)[O-])cc1)c1ccc(C)cc1C	4.9	1.3	9.6*	-79.0	-0.8	23.1*	7.5	2.5	18.9	14.9*
CC1CCN(c2ccc(C(=O)Nc3ccc4c(c3)OCO4)cc2[N+](=O)[O-])CC1	1.4	-5.9	8.7*	-56.6	0.3	20.4*	6.4	2.1	30.1*	15.6*
CC(C)CN1C(=O)[C@]2(CC(=O)N(C)C2c2ccccc2)c2cc(-n3cc(CN(C)C)nn3)ccc21 (stereo partly drawn)	x	x	1.2	x	0.2	2.9	x	x	x	x
O=C(CN1CCN(S(=O)(=O)c2ccc(Br)cc2)CC1)N/N=C/c1ccc(Cl)c([N+](=O)[O-])c1	0.5	-10.0	11.3*	-12.8	0.4	25.7*	1.8	0.5	26.1*	13.8*
O=C(Cn1cnc([N+](=O)[O-])c1)Nc1cc(Oc2ccc(Cl)cc2Cl)cc([N+](=O)[O-])c1	-0.8	-19.6	9.5*	2.4	0.7	23.2*	6.6	3.5	33.2*	17.3*
COc1cc(C(CC(=O)Nc2ccc(Cl)cn2)N2Cc3ccccc3C2=O)cc(OC)c1OC (stereo not drawn)	1.7	5.6	-0.4	5.7	-0.6	14.1	x	x	x	x
O=c1[nH]c(Nc2ccccc2)cc2cc(Br)ccc12	18.2	-6.6	-11.7	-73.3	0.5	-39.5	x	x	x	x

Compound activity (PubChem BioAssay)
